Data published in ChEMBL document CHEMBL1129264, “Mercaptoacyl dipeptides as orally active dual inhibitors of angiotensin-converting enzyme and neutral endopeptidase” (1996).
Each block holds one molecule with its values, some of them ahead of it.

Tests used:
Rattus norvegicus [1] = assay: Plasma ANF Concentration in the Conscious Rat at a dose of 13.7(po)mg/kg at 1 h; type: functional
Procedure, shortened: (§1)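 Male Sprague-Dawley rats (275-390 g), catheterized in femoral artery and vein under ketamine (150 mg/kg)/acepromazine, tethered and recovered 24 h, studied conscious. Continuous iv rat ANF(99-126) infusion at 450 ng/kg/min for 5 h; baseline blood at 60 min, then oral dosing, sampling at 30-240 min.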

[2] = target: T1, Angiotensin-converting enzyme (Rattus norvegicus) (UniProt P47820); assay: Compound was tested for plasma inhibition of Angiotensin I converting enzyme activity in the conscious rat. Expressed as Inhibition of AI pressor response at 1 hr at a dose of 13.7 mg/kg po; type: organism-based; parameters: dose 13.7 mg/kg
T1 sequence (whole entry): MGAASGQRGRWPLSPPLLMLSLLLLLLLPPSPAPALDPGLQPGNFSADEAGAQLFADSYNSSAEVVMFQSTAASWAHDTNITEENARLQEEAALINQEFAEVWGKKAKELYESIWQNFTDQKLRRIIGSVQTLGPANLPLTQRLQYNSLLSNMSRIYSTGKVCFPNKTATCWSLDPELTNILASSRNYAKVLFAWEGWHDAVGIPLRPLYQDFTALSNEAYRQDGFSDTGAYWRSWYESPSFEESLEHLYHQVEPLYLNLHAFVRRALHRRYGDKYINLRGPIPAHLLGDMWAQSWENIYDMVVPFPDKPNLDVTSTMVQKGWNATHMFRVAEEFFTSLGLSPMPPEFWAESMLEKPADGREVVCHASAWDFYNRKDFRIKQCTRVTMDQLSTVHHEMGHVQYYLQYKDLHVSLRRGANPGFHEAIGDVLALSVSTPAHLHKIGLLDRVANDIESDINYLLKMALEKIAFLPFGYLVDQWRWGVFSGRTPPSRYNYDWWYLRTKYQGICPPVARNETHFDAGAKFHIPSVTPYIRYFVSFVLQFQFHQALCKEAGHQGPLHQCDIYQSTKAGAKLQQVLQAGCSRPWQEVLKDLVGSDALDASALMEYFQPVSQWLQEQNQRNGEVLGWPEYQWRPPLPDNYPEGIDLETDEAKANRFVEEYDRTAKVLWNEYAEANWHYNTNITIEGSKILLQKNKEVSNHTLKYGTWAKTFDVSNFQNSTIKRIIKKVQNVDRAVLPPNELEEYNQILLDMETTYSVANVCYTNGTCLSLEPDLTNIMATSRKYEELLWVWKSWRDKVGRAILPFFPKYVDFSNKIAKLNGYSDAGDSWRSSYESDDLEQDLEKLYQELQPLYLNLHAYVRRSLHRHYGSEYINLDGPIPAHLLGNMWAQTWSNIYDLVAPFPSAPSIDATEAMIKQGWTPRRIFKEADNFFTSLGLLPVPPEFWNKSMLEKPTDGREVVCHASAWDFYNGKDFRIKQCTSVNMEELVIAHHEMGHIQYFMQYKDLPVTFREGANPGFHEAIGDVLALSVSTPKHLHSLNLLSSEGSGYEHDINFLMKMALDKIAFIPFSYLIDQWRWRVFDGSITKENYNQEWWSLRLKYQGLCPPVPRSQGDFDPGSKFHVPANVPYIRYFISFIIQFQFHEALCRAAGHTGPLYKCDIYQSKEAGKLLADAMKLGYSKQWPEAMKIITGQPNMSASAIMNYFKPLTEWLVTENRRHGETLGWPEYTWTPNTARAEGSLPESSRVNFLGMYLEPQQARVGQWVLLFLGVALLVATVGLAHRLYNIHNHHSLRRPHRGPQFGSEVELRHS
Procedure, shortened: (§2)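 Male conscious normotensive Sprague-Dawley rats (275-390 g), given femoral arterial and venous catheters under methohexital sodium (75 mg/kg ip) anesthesia. Next day, pressor responses to three angiotensin-I challenges (300 ng/kg iv) recorded by direct arterial pressure. Compound then dosed orally, and AI challenge repeated at set times. Each post-dose response compared with the mean of the three baseline responses, giving % inhibition.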

Rattus norvegicus [3] = assay: Plasma ANF Concentration in the Conscious Rat at a dose of 13.7(po)mg/kg at 0.5 h; type: functional; procedure, shortened: as §1
[4] = target: T1, Angiotensin-converting enzyme (Rattus norvegicus); assay: Compound was tested for plasma inhibition of Angiotensin I converting enzyme activity in the conscious rat. Expressed as Inhibition of AI pressor response at 4 hr at a dose of 13.7 mg/kg po; type: organism-based; parameters: dose 13.7 mg/kg
Procedure, shortened: (§3)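 Male conscious normotensive Sprague-Dawley rats (275-390 g), prepared under methohexital sodium (75 mg/kg ip) with femoral arterial and venous catheters. The next day, pressor responses to three angiotensin-I challenges (300 ng/kg iv) were recorded. Compound was then given orally and angiotensin-I challenges were repeated at set times. Percent inhibition is relative to the mean of the three baseline responses.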

Rattus norvegicus [5] = assay: Plasma ANF Concentration in the Conscious Rat at a dose of 13.7(po)mg/kg at 2 h; type: functional; procedure, shortened: as §1
[6] = target: T1, Angiotensin-converting enzyme (Rattus norvegicus); assay: Compound was tested for plasma inhibition of Angiotensin I converting enzyme activity in the conscious rat. Expressed as Inhibition of AI pressor response at 2 hr at a dose of 13.7 mg/kg po; type: organism-based; parameters: dose 13.7 mg/kg; procedure, shortened: as §2
Rattus norvegicus [7] = assay: Plasma ANF Concentration in the Conscious Rat at a dose of 13.7(po)mg/kg at 4 h; type: functional; procedure, shortened: as §1
[8] = target: T1, Angiotensin-converting enzyme (Rattus norvegicus); assay: Compound was tested for plasma inhibition of Angiotensin I converting enzyme activity in the conscious rat. Expressed as Inhibition of AI pressor response at 6 hr at a dose of 13.7 mg/kg po; type: organism-based; parameters: dose 13.7 mg/kg; procedure, shortened: as §3
Rattus norvegicus [9] = assay: Plasma ANF Concentration in the Conscious Rat at a dose of […]; type: functional; settings: in the assay text read “12.7(po)mg/kg” for “12.4(po)mg/kg”
Procedure, shortened: (§4)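 Male Sprague-Dawley rats (275-390 g) received femoral artery and vein catheters under ketamine (150 mg/kg)/acepromazine and recovered for 24 h, tethered, before study conscious. ratANF(99-126) was infused at 450 ng/kg/min iv for 5 h. Baseline blood was drawn at 60 min into the infusion, then compound was given po.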

[10] = target: T1, Angiotensin-converting enzyme (Rattus norvegicus); assay: Compound was tested for plasma inhibition of Angiotensin I converting enzyme activity in the conscious rat. Expressed as Inhibition of AI pressor response at 1 hr at a dose of 12.7 mg/kg po; type: organism-based; parameters: dose 12.7 mg/kg; procedure, shortened: as §2
[11] = target: T1, Angiotensin-converting enzyme (Rattus norvegicus); assay: Compound was tested for plasma inhibition of Angiotensin I converting enzyme activity in the conscious rat. Expressed as Inhibition of AI pressor response at 4 hr at a dose of 12.7 mg/kg po; type: organism-based; parameters: dose 12.7 mg/kg; procedure, shortened: as §2
[12] = target: T1, Angiotensin-converting enzyme (Rattus norvegicus); assay: Compound was tested for plasma inhibition of Angiotensin I converting enzyme activity in the conscious rat. Expressed as Inhibition of AI pressor response at 2 hr at a dose of 12.7 mg/kg po; type: organism-based; parameters: dose 12.7 mg/kg; procedure, shortened: as §2
Rattus norvegicus [13] = assay: Plasma ANF Concentration in the Conscious Rat at a dose of 12.7(po)mg/kg at 4 h; type: functional; procedure, shortened: as §4
Rattus norvegicus [14] = assay: Plasma ANF Concentration in the Conscious Rat at a dose of 12.7(po)mg/kg at 1 h; type: functional; procedure, shortened: as §4
[15] = target: T1, Angiotensin-converting enzyme (Rattus norvegicus); assay: Compound was tested for plasma inhibition of Angiotensin I converting enzyme activity in the conscious rat. Expressed as Inhibition of AI pressor response at 6 hr at a dose of 12.7 mg/kg po; type: organism-based; parameters: dose 12.7 mg/kg; procedure, shortened: as §3
Rattus norvegicus [16] = assay: Plasma ANF Concentration in the Conscious Rat at a dose of 12.7(po)mg/kg at 0.5 h; type: functional; procedure, shortened: as §4
[17] = target: T1, Angiotensin-converting enzyme (Rattus norvegicus); assay: Compound was tested for plasma inhibition of Angiotensin I converting enzyme activity in the conscious rat. Expressed as Inhibition of AI pressor response at 6 hr at a dose of 12.4 mg/kg po; type: organism-based; parameters: dose 12.4 mg/kg; procedure, shortened: as §3
[18] = target: T1, Angiotensin-converting enzyme (Rattus norvegicus); assay: Compound was tested for plasma inhibition of Angiotensin I converting enzyme activity in the conscious rat. Expressed as Inhibition of AI pressor response at 4 hr at a dose of 12.4 mg/kg po; type: organism-based; parameters: dose 12.4 mg/kg; procedure, shortened: as §2
[19] = target: T1, Angiotensin-converting enzyme (Rattus norvegicus); assay: Compound was tested for plasma inhibition of Angiotensin I converting enzyme activity in the conscious rat. Expressed as Inhibition of AI pressor response at 2 hr at a dose of 12.4 mg/kg po; type: organism-based; parameters: dose 12.4 mg/kg; procedure, shortened: as §2
Rattus norvegicus [20] = assay: Plasma ANF Concentration in the Conscious Rat at a dose of 12.4 (p.o.) mg/kg at 0.5 h; type: functional; procedure, shortened: as §4
Rattus norvegicus [21] = assay: Plasma ANF Concentration in the Conscious Rat at a dose of 12.4 (p.o.) mg/kg at 1 h; type: functional; procedure, shortened: as §4
[22] = target: T1, Angiotensin-converting enzyme (Rattus norvegicus); assay: Compound was tested for plasma inhibition of Angiotensin I converting enzyme activity in the conscious rat. Expressed as Inhibition of AI pressor response at 1 hr at a dose of 12.4 mg/kg po; type: organism-based; parameters: dose 12.4 mg/kg; procedure, shortened: as §2
Rattus norvegicus [23] = assay: Plasma ANF Concentration in the Conscious Rat at a dose of 12.4 (p.o.) mg/kg at 4 h; type: functional; procedure, shortened: as §4
Rattus norvegicus [24] = assay: Plasma ANF Concentration in the Conscious Rat at a dose of 12.4 (p.o.) mg/kg at 2 h; type: functional; procedure, shortened: as §4

inhibition [2]: 88%
inhibition [4]: 73%
inhibition [6]: 86%
inhibition [8]: 64%
Structure (SMILES): CCN(CC)C(=O)COC(=O)[C@H](Cc1ccc(OC)cc1)NC(=O)C1(NC(=O)[C@H](SC(C)=O)C(C)C)CCCC1
Control (Rattus norvegicus [1]): 187%
Control (Rattus norvegicus [3]): 159%
Control (Rattus norvegicus [5]): 215%
Control (Rattus norvegicus [7]): 264%

inhibition [10]: 83%
inhibition [11]: 77%
inhibition [12]: 77%
inhibition [15]: 60%
Structure (SMILES): CC(=O)S[C@@H](C(=O)NC1(C(=O)N[C@@H](Cc2ccc(O)cc2)C(=O)OCCC(C)C)CCCC1)C(C)C
Control (Rattus norvegicus [9]): 236%
Control (Rattus norvegicus [13]): 251%
Control (Rattus norvegicus [14]): 235%
Control (Rattus norvegicus [16]): 178%

inhibition [17]: 72%
inhibition [18]: 70%
inhibition [19]: 78%
inhibition [22]: 76%
Structure (SMILES): CCCCOC(=O)[C@H](Cc1ccc(O)cc1)NC(=O)C1(NC(=O)[C@H](SC(C)=O)C(C)C)CCCC1
Control (Rattus norvegicus [20]): 131%
Control (Rattus norvegicus [21]): 133%
Control (Rattus norvegicus [23]): 185%
Control (Rattus norvegicus [24]): 178%
